Assay outcomes: PubChem BioAssay, several laboratories
Compounds with a hit are over-represented: about 6.4% of the library has one in this group of screens.
EBV gp42 inh = Epstein-Barr virus gp42 inhibitors, primary screen, biochemical, uHTS, fluorescence polarization; Fluorescence polarization binding assay, mP read-out; inhibition, % (tested at 21.74 µM); AID 1085, 2008; 220,000 tested, 0.42% active; in the data active = inhibition above about 50%
Target sequence (Q1HVG2 whole entry, looked up): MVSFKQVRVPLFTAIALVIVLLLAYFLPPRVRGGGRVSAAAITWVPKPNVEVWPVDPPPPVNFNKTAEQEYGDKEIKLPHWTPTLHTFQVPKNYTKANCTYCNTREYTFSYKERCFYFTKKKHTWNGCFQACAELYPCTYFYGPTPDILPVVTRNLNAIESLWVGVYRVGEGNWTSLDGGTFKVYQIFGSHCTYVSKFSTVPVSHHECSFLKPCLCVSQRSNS
NR3A LBD binder = binders of NR3A ligand-binding domain, primary screen, biophysical, differential scanning fluorimetry, uHTS. 340,000 tested, 2.5% active. AID 1259313, 2017. NR3A LBD differential scanning fluorimetry, Tm shift; 0% = protein alone, 100% = glycine-bound protein. Tm shift relative to glycine control, % at 25 µM. Glutamate receptor ionotropic, NMDA 3A (GRIN3A) ligand-binding domain;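 active = melting temperature shift of at least 10% of the positive control shift, at one fixed dose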
CHOP inh = inhibitors of CHOP promoter induction, primary screen, cell-based, unfolded protein response, luciferase reporter | inhibition, % at 10 µM | 220,000 tested, 3.8% active | AID 2732, 2010 | CHO-K1 CHOP-promoter luciferase, tunicamycin-induced, 15-18 h;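 active = compounds that reduced the stress-induced luciferase reporter signal by more than about 70% of percent inhibition, limit read from the data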
TbMetRS inhib = T. brucei MetRS inhibitors, primary screen, biochemical, luminescence; methionyl-tRNA synthetase (Trypanosoma brucei brucei); purified T. brucei MetRS, ATP depletion, Kinase-Glo luminescence; inhibition, % at 11.9 µM; 360,000 tested, 0.4% active; AID 624268, 2012;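 active = inhibition above a per-plate cutoff of the control wells' mean inhibition plus 3 SD, cut at about 5.5% in these data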
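Test system: purified T. brucei MetRS enzyme. Also added: ATP, methionine and E. coli bulk tRNA substrates. Compound: 11.9 µM single point. Schedule: 15 min enzyme-compound preincubation, 2 h reaction, 10 min detection, 25 °C. Signal: luciferase luminescence of residual ATP, Kinase-Glo. Evaluation: percent inhibition versus plate control medians. Controls: DMSO wells, low control.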
WT yeast gro inh = growth inhibition of WT strain, primary screen, mitochondrial fusion inhibitor project, WT and mutant strains, chemical genetic; mitochondrial fusion phenotypic screen; inhibition, % at 10 µM; 190,000 tested, 2.1% active; in the data active = inhibition above about 58%; tested in S. cerevisiae
MPTP block = mitochondrial permeability transition pore inhibitors, primary screen, biochemical, isolated mouse mitochondria, absorbance; Ca2+ swelling absorbance, 30 min; inhibition, % at 10 µM; 360,000 tested, 1.4% active;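 active = inhibition of 50% or more, scaled per plate between neutral and stimulator controls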
A number is an active result; - = inactive; . = no result given.

SMILES	EBV gp42 inh	NR3A LBD binder	CHOP inh	TbMetRS inhib	WT yeast gro inh	MPTP block
CCCCC1CCC(c2nc(-c3cccnc3)no2)CC1 (stereo not given)	-	-	-	-	68	-
COC(=O)c1ccc(CN2C(=O)c3ccccc3C2=O)cc1	.	-	.	-	.	-
CC(C)(C)c1ccc(C(=O)Nc2cccc3c(=O)[nH][nH]c(=O)c23)cc1	93.0	-	-	-	-	-
CCN(CC)c1ccc(C(=S)NC2CCCCC2)cc1	-	-	-	-	73.4	-
O=C(Nc1ccc(NC(=O)c2cccs2)cc1)c1cccs1	.	22	.	-	.	-
Cc1ccc2nc(-c3ccc(F)cc3)nc(SCC(=O)NCC3CCCO3)c2c1 (stereo not given)	.	-	.	-	.	-
COc1ccc(CNC(=O)CCC(=O)N2CC(C)Oc3ccccc32)cc1 (stereo not given)	.	-	.	.	.	-
CCOC(=O)N1CCN(C(=O)CCS(=O)(=O)c2ccc(Br)s2)CC1	-	-	-	-	-	-
O=C(Nc1ccc(NS(=O)(=O)c2ccccc2)cc1)c1ccccc1Cl	.	35	.	-	.	-
COc1cc2c(cc1NC(=O)c1cc(-c3cccnc3)nc3ccc(C)cc13)oc1ccccc12	-	-	86	-	-	-
O=C(Cn1sc2ccccc2c1=O)NC12CC3CC(CC(C3)C1)C2	-	-	90	-	-	-
O=C(CSc1ccc(Cl)cc1)N1CCN(c2ccc([N+](=O)[O-])cc2Cl)CC1	-	-	78.1	-	-	-
COc1cc(NC(=O)c2oc3ccccc3c2C)ccc1NC(=O)c1ccco1	.	24.1	.	-	.	-
CCOC(=O)c1sc(=S)n(-c2ccccc2OC)c1N	-	16	-	-	-	-
O=C(CSc1ncnc2c1oc1ccccc12)Nc1cccc(Cl)c1	-	-	-	-	-	-
O=C(CCn1nnc2ccccc21)Nc1nnc(Cc2ccccc2)s1	-	-	-	-	67	-
O=S(=O)(c1ccc(Cl)c(F)c1)N1CCC(c2nc(-c3ccncc3)no2)CC1	-	-	-	-	-	-
O=C(COC(=O)/C=C/c1cccc(F)c1)Nc1ccc(Cl)cn1	-	-	73	-	-	-
O=C(Nc1cccc2ccccc12)c1csc([C@@H]2O[C@H](CO)[C@@H](O)[C@H]2O)n1	.	.	.	-	.	-
O=C1COc2ccc(-c3csc(=Nc4ccc(OC(F)F)cc4)n3CC3CCCO3)cc2N1 (stereo not given)	-	-	78.0	-	-	-
O=C(O)c1cc(-c2cccc([N+](=O)[O-])c2)nc2ccccc12	-	-	-	-	.	-
CCN1C(=O)C2(C(C#N)=C(N)Oc3cc(C)oc(=O)c32)c2ccccc21 (stereo not given)	-	-	-	-	-	-
Cc1oc(-c2ccccc2Cl)nc1CS(=O)CC(=O)NCCc1ccccc1 (stereo not given)	.	-	.	-	.	-
O=C(CSC1=NS(=O)(=O)c2ccccc2N1)Nc1ccc(F)cc1	.	-	.	-	.	-
CCC(Sc1nnnn1-c1ccccc1)C(=O)Nc1nc2ccccc2s1 (stereo not given)	-	-	88.7	-	58.1	-
SMILES	EBV gp42 inh	NR3A LBD binder	CHOP inh	TbMetRS inhib	WT yeast gro inh	MPTP block
CCn1c(CN2CCN(c3ccc(Cl)cc3)CC2)nc2ccccc21	-	-	-	-	60	-
COCCCN1CC(=O)N2C(c3cccc(C)c3)c3[nH]c4ccccc4c3C[C@H]2C1=O (stereo not given in full)	.	-	.	-	.	-
FC(F)Oc1ccc(NC(=S)Nc2ccc3cn[nH]c3c2)cc1	-	17	-	-	.	-
C=C(C)COc1ccc(-c2nc(N)ncc2-c2ccc(Cl)cc2)c(O)c1	.	20	.	-	.	-
O=C(/C=C/c1cccnc1)c1ccccc1O	-	15	-	-	.	-
COc1ccc(-c2noc(CCCC(=O)O)n2)cc1	-	-	84	-	-	-
N/C(=N\OC(=O)N1c2ccccc2Sc2ccccc21)c1ccccc1	-	-	-	-	65.7	-
Cc1ccc(-n2cccc2/C=C2/C(=N)N3C(=NC2=O)SN=C3S(C)(=O)=O)cc1Cl	-	-	-	-	-	-
CN(CCCCCCCCC(=O)/C=N/O)Cc1ccccc1	-	-	-	-	-	-
Cc1ccc(C(=O)NC(=S)Nc2c(C)ccc3nsnc23)cc1	-	11.2	-	-	-	-
Cc1cc(C)c2oc(C(=O)Nc3ccc(S(=O)(=O)Nc4nccs4)cc3)cc(=O)c2c1	-	-	-	-	.	-
Cc1ccc(NC(=O)[C@H](Cc2ccccc2)NC(=O)[C@@H]2Cc3ccccc3CN2)c(C)c1	.	-	.	-	.	-
Cc1cc(NC(=O)CSc2n[nH]c(-c3cccs3)n2)no1	-	-	-	-	-	-
NS(=O)(=O)c1ccc(NC(=S)Nc2ccc(S(=O)(=O)N3CCCC3)cc2)cc1	-	-	-	-	-	-
O=[N+]([O-])c1ccc(C=NNc2ccccc2)cc1	.	34	.	-	.	-
CC(c1ccccc1)N(C)C(=O)CN1CCN(S(=O)(=O)c2ccc3c(c2)OCCCO3)CC1 (stereo not given)	.	-	.	-	.	-
Cc1ccc(Oc2c(F)c(F)nc(N3CCCC3)c2F)cc1	-	12.6	-	-	-	-
O=C1NN(c2ccccc2)C(=O)/C1=C/c1ccc(-c2ccc(C(=O)O)cc2)o1	.	-	.	-	.	-
C=CCc1cccc(/C=N/NC(=O)C[n+]2ccccc2)c1O	.	-	.	-	.	-
COc1ccccc1N1CCN(c2ncnc3sc(C(=O)NCC4CCCO4)c(C)c23)CC1 (stereo not given)	.	-	.	-	.	-
CC1(C)Cc2cccc(OCC(=O)N3CCN(S(=O)(=O)c4ccc(F)cc4)CC3)c2O1	-	-	-	-	-	-
Cc1cc(Cl)ccc1OCC(=O)OCC(=O)Nc1ccc(F)c([N+](=O)[O-])c1	-	26	-	-	-	-
C[C@H](CO)N1C[C@H](C)[C@@H](CN(C)S(=O)(=O)c2cn(C)cn2)Oc2c(NC(=O)Nc3ccc(C(F)(F)F)cc3)cccc2C1=O	.	-	.	-	.	-
C=CCn1c(SCC(=O)Nc2ccc3c(c2)CCC3)nnc1-c1cccs1	-	-	-	-	70	-
CCOc1ccc(C(=O)Oc2ccc(NC(C)=O)cc2)cc1	-	.	83	.	-	.
SMILES	EBV gp42 inh	NR3A LBD binder	CHOP inh	TbMetRS inhib	WT yeast gro inh	MPTP block
Cc1nn(CCCC(=O)Nc2ccc(Br)cc2F)c(C)c1[N+](=O)[O-]	-	-	-	-	-	-
O=C(Nc1cccc([N+](=O)[O-])c1)N1CCCCCC1	.	-	.	-	.	-
CC1(c2ccccc2)CC(C)(C)N2C(=O)Cc3cccc1c32 (stereo not given)	-	-	71.9	-	-	-
Fc1ccc(CNc2nc(-c3ccccc3)nc3ccccc23)cc1	-	21	73	-	-	-
COc1cccc(-c2nc(CS(=O)(=O)CC(=O)NCCC(C)C)c(C)o2)c1	-	-	-	-	-	-
Cc1cccc2c1NC(=O)C2=Nc1ccc(Cl)cc1	.	-	.	-	.	-
